Reference: ChEMBL document CHEMBL3425408, “Design, synthesis, in vitro, and in vivo anticancer and antiangiogenic activity of novel 3-arylaminobenzofuran derivatives targeting the colchicine site on tubulin” (J Med Chem, 2015)
The source made the active and inactive calls. No cut-off for these calls is given here.

How the values were obtained:
PBL [1] = assay: Cytotoxicity against human resting PBL cells after 72 hrs by MTT assay; assay type: cell-based
Summary of the method: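 Resting PBLs from healthy donors separated on a Lymphoprep gradient and incubated overnight in RPMI-1640 with 10% FBS. Nonadherent cells resuspended at 5 × 10^5 cells/mL without PHA and exposed to compound for 72 h. Viability read by MTT. […] Three experiments.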

HT-29 = assay: Antiproliferative activity against human HT-29 cells after 72 hrs by (3-(4,5-dimethylthiazol-2-yl)-2,5-diphenyltetrazolium bromide test; assay type: functional, cell-based; conditions: HT-29, 72 h
Jurkat [2] = assay: Antiproliferative activity against human Jurkat cells after 72 hrs by (3-(4,5-dimethylthiazol-2-yl)-2,5-diphenyltetrazolium bromide test; assay type: functional, cell-based
Summary of the method: (§1)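 Jurkat, RS4;11 and HL-60 cells grown in RPMI-1640; MCF-7, A549, HeLa and HT-29 cells grown in DMEM; both media with 10% FBS and penicillin/streptomycin. 8 × 10^3 cells per well were preincubated 18 h at 37 °C, 5% CO2, then exposed 72 h to a concentration range (DMSO ≤0.25%). Read-out was MTT; IC50 was taken against cells given the maximum DMSO. Mean ± SE of at least three experiments.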

[3] = Antiproliferative activity against human RS4:11 cells after 72 hrs by (3-(4,5-dimethylthiazol-2-yl)-2,5-diphenyltetrazolium bromide test; assay type: functional, cell-based; conditions: RS4-11, 72 h; summary of the method: as §1
MCF7 = assay: Antiproliferative activity against human MCF7 cells after 72 hrs by (3-(4,5-dimethylthiazol-2-yl)-2,5-diphenyltetrazolium bromide test; assay type: functional, cell-based; conditions: MCF7, 72 h
PBL [4] = assay: Cytotoxicity against human PHA-stimulated PBL cells after 72 hrs by MTT assay; assay type: cell-based
Summary of the method: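 PBLs came from healthy donors by Lymphoprep gradient, were washed and left overnight in RPMI-1640 with 10% FBS. Nonadherent cells at 5 × 10^5 cells/mL were stimulated with 2.5 μg/mL PHA and given a range of concentrations for 72 h. […] Mean ± SEM of three experiments.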

Tubulin (Bos taurus) = Tubulin (Bos taurus) (UniProt Q6B856+Q862L2+Q862F3); assay: Displacement of [3H]colchicine from bovine brain tubulin at 5 uM after 20 mins by scintillation counting analysis
Summary of the method: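 Reaction mixtures held 1 μM tubulin, 5 μM [3H]colchicine and 5 μM test compound. Inhibition of radiolabelled colchicine binding was reported as percent inhibition.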

HeLa [5] = assay: Induction of cell cycle arrest in human HeLa cells assessed as cell arrest at G2/M phase after 24 hrs by propidium iodide based flow cytometric analysis; assay type: functional
Summary of the method: (§2)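 HeLa or Jurkat cells (5 × 10^5) treated 24 h. Cells fixed in ice-cold 70% ethanol, lysed with RNase A and 0.1% Triton X-100, and stained with propidium iodide. DNA content analyzed by flow cytometry to give cell-cycle phase distribution.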

Jurkat [6] = assay: Induction of cells cycle arrest in human Jurkat cells assessed as cell arrest at G2/M phase at > 60 nM after 24 hrs by propidium iodide based flow cytometric analysis; assay type: functional; summary of the method: as §2
HeLa [7] = assay: Induction of cells cycle arrest in human HeLa cells assessed as cell arrest at G2/M phase at > 60 nM after 24 hrs by propidium iodide based flow cytometric analysis; assay type: functional; summary of the method: as §2
HeLa [8] = assay: Induction of cell cycle arrest in human HeLa cells assessed as increase in cyclin B expression at 100 nM after 24 hrs by Western blot analysis; assay type: functional, cell-based
Summary of the method: (§3)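 HeLa cells treated 24 or 48 h. Lysates cleared at 15000g, and 10 μg protein run on 7.5–15% SDS-PAGE and blotted to PVDF. Membranes blocked in 5% BSA and probed for cyclin B, p-cdc2 Tyr15 and cdc25c, then detected with peroxidase secondary and ECL. Blots stripped and reprobed for β-actin as loading control.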

HeLa [9] = assay: Induction of cell cycle arrest in human HeLa cells assessed as increase in cyclin B expression at 250 nM after 24 hrs by Western blot analysis; assay type: functional, cell-based; summary of the method: as §3
HeLa [10] = assay: Induction of cell cycle arrest in human HeLa cells assessed as decrease in cyclin B expression at 100 to 250 nM after 48 hrs by Western blot analysis; assay type: functional, cell-based; summary of the method: as §3
HeLa [11] = assay: Induction of cell cycle arrest in human HeLa cells assessed as increase in p-cdc2 Tyr15 expression at 250 nM after 24 hrs by Western blot analysis; assay type: functional, cell-based; summary of the method: as §3
HeLa [12] = assay: Induction of cell cycle arrest in human HeLa cells assessed as decrease in p-cdc2 Tyr15 expression at 100 to 250 nM after 48 hrs by Western blot analysis; assay type: functional, cell-based; summary of the method: as §3
HeLa [13] = assay: Effect on phosphatase cdc25 expression in human HeLa cells at 100 to 250 nM after 24 to 48 hrs by Western blot analysis; assay type: functional, cell-based; summary of the method: as §3
HeLa [14] = assay: Induction of apoptosis in human HeLa cells assessed as accumulation of annexin-V positive cells after 24 to 48 hrs by annexin-V-FITC/PI based flow cytometry; assay type: functional, cell-based
Summary of the method: (§4)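 HeLa cells treated 24 or 48 h, then double-stained with annexin V-FITC and PI. Surface phosphatidylserine exposure measured by flow cytometry.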

HeLa [15] = assay: Induction of apoptosis in human HeLa cells assessed as accumulation of annexin-V positive cells after at 100 to […] by annexin-V-FITC/PI based flow cytometry; assay type: functional, cell-based; conditions: TDE = time-dependent effect; summary of the method: as §4
HeLa [16] = assay: Induction of apoptosis in human HeLa cells assessed as increase in proportion of cells with depolarized mitochondria at 100 to […] by JC1 staining based flow cytometry; assay type: functional, cell-based
Summary of the method: (§5)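 HeLa cells treated 24 or 48 h, then stained with JC-1. Cells with depolarized mitochondria quantified by flow cytometry. Three independent experiments.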

HeLa [17] = assay: Induction of apoptosis in human HeLa cells assessed as increase in proportion of cells with depolarized mitochondria after 24 to 48 hrs by JC1 staining based flow cytometry; assay type: functional, cell-based; conditions: TDE = time-dependent effect; summary of the method: as §5
HeLa [18] = assay: Induction of apoptosis in human HeLa cells assessed as increase in ROS production at 100 to […] after 24 to 48 hrs by H2-DCFDA based flow cytometry; assay type: functional, cell-based
Summary of the method: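 HeLa cells treated 24 or 48 h, then loaded with H2-DCFDA. ROS measured by flow cytometry. Three independent experiments.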

HeLa [19] = assay: Induction of apoptosis in human HeLa cells assessed as caspase 9 activation after 24 to 48 hrs by Western blot analysis; assay type: functional, cell-based
Summary of the method: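 HeLa lysates prepared after the indicated times. 10 μg protein separated by SDS-PAGE on PVDF blots. Primary antibodies (2 h, room temperature) against PARP, caspase-3, cleaved caspase-9, Bcl-2 and Mcl-1, then peroxidase secondary with ECL detection. β-Actin reprobe used as loading control.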

HeLa [20] = assay: Induction of apoptosis in human HeLa cells assessed as caspase 9 activation at 100 to 250 nM by Western blot analysis; conditions: TDE = time-dependent effect
HeLa [21] = assay: Induction of apoptosis in human HeLa cells assessed as PARP cleavage at 100 to 250 nM after 24 to 48 hrs by Western blot analysis
HeLa [22] = assay: Induction of apoptosis in human HeLa cells assessed as reduction in Bcl2 expression at 100 to 250 nM after 48 hrs by Western blotting analysis
HeLa [23] = assay: Induction of apoptosis in human HeLa cells assessed as increase in Mcl-1 expression at 100 to 250 nM after 24 hrs by Western blotting analysis

For `COC(=O)c1oc2cc(OC)ccc2c1Nc1cc(OC)c(OC)c(OC)c1`, the IC50 (PBL [1]) was greater than 10000 nM, the IC50 (HT-29) was 3 nM and the IC50 (Jurkat [2]) was 8 nM. The IC50 [3] was 0.3 nM, the IC50 (MCF7) was 27 nM and the IC50 (PBL [4]) was greater than 10000 nM. For the same molecule, the inhibition (Tubulin (Bos taurus)) was 83%, the Activity (HeLa [5]) was “Dose-dependent effect” and the Activity (Jurkat [6]) was greater than 70%. The Activity (HeLa [7]) was greater than 70%, the Activity (HeLa [8]) was “Active” and the Activity (HeLa [9]) was “Active”. The Activity (HeLa [10]) was “Active”, the Activity (HeLa [11]) was “Active” and the inhibition (HeLa [12]) was “Active”. For the same molecule, the Activity (HeLa [13]) was “inactive”, the Activity (HeLa [14]) was “Dose-dependent effect” and the Activity (HeLa [15]) was “tde”. For the same molecule, the Activity (HeLa [16]) was “Dose-dependent effect”, the Activity (HeLa [17]) was “tde” and the Activity (HeLa [18]) was “Active”. For the same molecule, the Activity (HeLa [19]) was “Dose-dependent effect”, the Activity (HeLa [20]) was “tde” and the Activity (HeLa [21]) was “Active”. The Activity (HeLa [22]) was “Active” and the Activity (HeLa [23]) was “Active”.
Work on `CCOC(=O)c1oc2cc(OC)ccc2c1Nc1cc(OC)c(OC)c(OC)c1` yielded an IC50 (PBL [1]) greater than 10000 nM, an IC50 (HT-29) of 17 nM and an IC50 (Jurkat [2]) of 22 nM. For the same molecule, the IC50 [3] was 100 nM, the IC50 (MCF7) was 25 nM and the IC50 (PBL [4]) was 6300 nM. The inhibition (Tubulin (Bos taurus)) was 74%, the Activity (HeLa [5]) was “Dose-dependent effect” and the Activity (Jurkat [6]) was greater than 70%. The Activity (HeLa [7]) was greater than 70%, the Activity (HeLa [8]) was “Active” and the Activity (HeLa [9]) was “Active”. The Activity (HeLa [10]) was “Active”, the Activity (HeLa [11]) was “Active” and the inhibition (HeLa [12]) was “Active”. The Activity (HeLa [13]) was “inactive”, the Activity (HeLa [14]) was “Dose-dependent effect” and the Activity (HeLa [15]) was “tde”. For the same molecule, the Activity (HeLa [16]) was “Dose-dependent effect”, the Activity (HeLa [17]) was “tde” and the Activity (HeLa [18]) was “Active”. The Activity (HeLa [19]) was “Dose-dependent effect”, the Activity (HeLa [20]) was “tde” and the Activity (HeLa [21]) was “Active”. The Activity (HeLa [22]) was “Active” and the Activity (HeLa [23]) was “inactive”.
